Data published in ChEMBL document CHEMBL3576798, “Depsipeptide companeramides from a Panamanian marine cyanobacterium associated with the coibamide producer” (J Nat Prod, 2015).
Active and inactive are the calls of the source. The calls are words filed in the database; no cut-off is given here.

How the values were obtained:
[1] = system: Plasmodium falciparum; assay: Antiplasmodial activity against chloroquine-resistant Plasmodium falciparum 7G8 in human erythrocyte after 72 hrs by SYBR Green I assay; format: functional, organism-based; settings: 7G8, 72 h
Method in brief: (§1)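 Asynchronous parasites grown in human erythrocytes at 2% hematocrit in RPMI 1640 with 0.5% Albumax, 45 μg/L hypoxanthine, 50 μg/L gentamicin. Samples (10 mM stock in sterile water) serially diluted in medium, quadruplicate wells at 0.2% parasitemia, 2% hematocrit; 72 h at 37 °C. Lysis buffer with SYBR Green I added, 1 h rt dark, fluorescence ex 497/em 520 nm; IC50 by nonlinear regression of logistic dose–response curves.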

[2] = system: Plasmodium falciparum; assay: Antiplasmodial activity against chloroquine-resistant Plasmodium falciparum Dd2 in human erythrocyte after 72 hrs by SYBR Green I assay; format: functional, organism-based; settings: Dd2, 72 h; method in brief: as §1
[3] = system: Plasmodium falciparum; assay: Antiplasmodial activity against chloroquine-sensitive Plasmodium falciparum D6 in human erythrocyte after 72 hrs by SYBR Green I assay; format: functional, organism-based; settings: D6, 72 h; method in brief: as §1
[4] = system: NCI-H460; assay: Cytotoxicity against human NCI-H460 cells at 1 uM after 24 hrs by MTT assay; format: functional, cell-based
Method in brief: (§2)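 MTT viability assay; cells seeded at 3000 per well the day before treatment, kept under standard growth conditions. Compounds dissolved in 100% DMSO (stored −20 °C), final DMSO at most 0.1%. Viability relative to vehicle-treated cells set as 100%; coibamide A (30 nM) as control cancer cell toxin.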

[5] = system: MDA-MB-231; assay: Cytotoxicity against human MDA-MB-231 cells at 1 uM after 24 hrs by MTT assay; format: functional, cell-based; method in brief: as §2
[6] = system: SK-OV-3; assay: Cytotoxicity against human SKOV3 cells at 1 uM after 24 hrs by MTT assay; format: functional, cell-based; method in brief: as §2
[7] = system: SF-295; assay: Cytotoxicity against human SF295 cells at 1 uM after 24 hrs by MTT assay; format: functional, cell-based; method in brief: as §2

| Compound | IC50 [1] [nM] | IC50 [2] [nM] | IC50 [3] [nM] | Activity [4] | Activity [5] | Activity [6] | Activity [7] |
| --- | --- | --- | --- | --- | --- | --- | --- |
| C#CCCC[C@H]1NC(=O)[C@H](C(C)C)N(C)C(=O)[C@H](C(C)C)NC(=O)[C@@H](C)N(C)C(=O)[C@@H]2CCCN2C(=O)[C@H]([C@H](C)CC)NC(=O)[C@H](C(C)C)N(C)C(=O)[C@H](C(C)C)NC(=O)[C@H](C)N(C)C(=O)[C@H](C(C)C)OC(=O)[C@H]1C | 700 | 230 | 220 |  |  |  |  |
| C#CCCC[C@H]1NC(=O)[C@H](C(C)C)N(C)C(=O)[C@H](C)NC(=O)[C@H](CC(C)C)N(C)C(=O)[C@@H]2CCCN2C(=O)[C@H]([C@H](C)CC)NC(=O)[C@H](C(C)C)N(C)C(=O)[C@H]([C@H](C)CC)NC(=O)[C@@H](C)N(C)C(=O)[C@H](C(C)C)OC(=O)[C@H]1C | 1100 | 1000 | 570 | inactive | inactive | inactive | inactive |
